Test results from ChEMBL document CHEMBL4673212, “Investigation of synergistic antimicrobial effects of the drug combinations of meropenem and 1,2-benzisoselenazol-3(2H)-one derivatives on carbapenem-resistant Enterobacteriaceae producing NDM-1” (Eur J Med Chem, 2018).

Tests used:
Format in all cases: functional
[1] = tested on: Enterobacter cloacae; assay: Synergistic antibacterial activity against carbapenem-resistant Enterobacter cloacae isolate 19 harboring CTX-M-14 and KPC-2 assessed as fractional inhibitory concentration index in presence of meropenem by CLSI protocol based assay
[2] = tested on: Enterobacter cloacae; assay: Growth inhibition of carbapenem-resistant Enterobacter cloacae isolate 22 harboring CTX-M-14, TEM-1 and SHV-12 by CLSI protocol based assay
[3] = tested on: Enterobacter cloacae; assay: Potentiation of meropenem-induced antibacterial activity against carbapenem-resistant Enterobacter cloacae isolate 28 harboring TEM-1 and SHV-12 assessed as meropenem MIC by CLSI protocol based assay (reference value: 32 ug/ml)
[4] = tested on: Citrobacter freundii; assay: Synergistic antibacterial activity against carbapenem-resistant Citrobacter freundii isolate 05 harboring SHV-12 assessed as fractional inhibitory concentration index in presence of meropenem by CLSI protocol based assay
Summary of the method: (§1)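 FIC index from MICs of compound alone, meropenem alone, and the 1:1 (mass) compound–meropenem combination, read by eye after overnight incubation in a CLSI-based assay. FIC index = MICcombo/MICcpd + MICcombo/MICMem. FIC index ≤0.5 counted as synergy. At least triplicate assays. Clinical NDM-1 isolates for 17-39; E. coli TG1 carrying the IncX3 blaNDM-1 plasmid for 15.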

[5] = tested on: Escherichia coli; assay: Potentiation of meropenem-induced antibacterial activity against carbapenem-resistant Escherichia coli isolate 45 assessed as meropenem MIC by CLSI protocol based assay (Rvb >= 128 ug/ml)
[6] = tested on: Enterobacter cloacae; assay: Synergistic antibacterial activity against carbapenem-resistant Enterobacter cloacae isolate 28 harboring TEM-1 and SHV-12 assessed as fractional inhibitory concentration index in presence of meropenem by CLSI protocol based assay; summary of the method: as §1
[7] = tested on: Enterobacter cloacae; assay: Growth inhibition of carbapenem-resistant Enterobacter cloacae isolate 08 harboring CTX-M-14, TEM-1 and SHV-12 by CLSI protocol based assay
[8] = tested on: Escherichia coli; assay: Synergistic antibacterial activity against carbapenem-resistant Escherichia coli isolate 33 harboring CTX-M-15 assessed as fractional inhibitory concentration index in presence of meropenem by CLSI protocol based assay; summary of the method: as §1
[9] = tested on: Morganella morganii; assay: Potentiation of meropenem-induced antibacterial activity against carbapenem-resistant Morganella morganii isolate 26 assessed as meropenem MIC by CLSI protocol based assay (reference value: 64 ug/ml)
[10] = tested on: Enterobacter cloacae; assay: Potentiation of meropenem-induced antibacterial activity against carbapenem-resistant Enterobacter cloacae isolate 08 harboring CTX-M-14, TEM-1 and SHV-12 assessed as meropenem MIC by CLSI protocol based assay (reference value: 32 ug/ml)
[11] = tested on: Citrobacter freundii; assay: Synergistic antibacterial activity against carbapenem-resistant Citrobacter freundii isolate 43 assessed as fractional inhibitory concentration index in presence of meropenem by CLSI protocol based assay; summary of the method: as §1
[12] = tested on: Morganella morganii; assay: Synergistic antibacterial activity against carbapenem-resistant Morganella morganii isolate 26 assessed as fractional inhibitory concentration index in presence of meropenem by CLSI protocol based assay; summary of the method: as §1
[13] = tested on: Enterobacter cloacae; assay: Growth inhibition of carbapenem-resistant Enterobacter cloacae isolate 18 harboring IMP-4 and TEM-1 by CLSI protocol based assay
[14] = tested on: Klebsiella pneumoniae; assay: Potentiation of meropenem-induced antibacterial activity against carbapenem-resistant Klebsiella pneumoniae isolate 14 harboring CTX-M-14, KPC-2 and SHV-12 assessed as meropenem MIC by CLSI protocol based assay (Rvb >= 128 ug/ml)
[15] = tested on: Citrobacter freundii; assay: Growth inhibition of carbapenem-resistant Citrobacter freundii isolate 35 harboring CTX-M-3, KPC-2 and SHV-12 by CLSI protocol based assay
[16] = tested on: Citrobacter freundii; assay: Growth inhibition of carbapenem-resistant Citrobacter freundii isolate 17 harboring SHV-12 by CLSI protocol based assay
[17] = tested on: Escherichia coli; assay: Potentiation of meropenem-induced antibacterial activity against carbapenem-resistant Escherichia coli isolate 33 harboring CTX-M-15 assessed as meropenem MIC by CLSI protocol based assay (reference value: 64 ug/ml)
[18] = tested on: Enterobacter cloacae; assay: Potentiation of meropenem-induced antibacterial activity against carbapenem-resistant Enterobacter cloacae isolate 18 harboring IMP-4 and TEM-1 assessed as meropenem MIC by CLSI protocol based assay (reference value: 32 ug/ml)
[19] = tested on: Citrobacter freundii; assay: Potentiation of meropenem-induced antibacterial activity against carbapenem-resistant Citrobacter freundii isolate 17 harboring SHV-12 assessed as meropenem MIC by CLSI protocol based assay (reference value: 64 ug/ml)
[20] = tested on: Enterobacter cloacae; assay: Synergistic antibacterial activity against carbapenem-resistant Enterobacter cloacae isolate 27 harboring CTX-M-3, CTX-M-14, TEM-1 and SHV-12 assessed as fractional inhibitory concentration index in presence of meropenem by CLSI protocol based assay; summary of the method: as §1
[21] = tested on: Enterobacter cloacae; assay: Growth inhibition of carbapenem-resistant Enterobacter cloacae isolate 28 harboring TEM-1 and SHV-12 by CLSI protocol based assay
[22] = tested on: Escherichia coli; assay: Synergistic antibacterial activity against carbapenem-resistant Escherichia coli isolate 06 harboring CTX-M-14, CTX-M-3 and SHV-12 assessed as fractional inhibitory concentration index in presence of meropenem by CLSI protocol based assay; summary of the method: as §1
[23] = tested on: Enterobacter cloacae; assay: Growth inhibition of carbapenem-resistant Enterobacter cloacae isolate 27 harboring CTX-M-3, CTX-M-14, TEM-1 and SHV-12 by CLSI protocol based assay
[24] = tested on: Klebsiella pneumoniae; assay: Synergistic antibacterial activity against carbapenem-resistant Klebsiella pneumoniae isolate 04 harboring CTX-M-14, VIM-1, TEM-1 and SHV-12 assessed as fractional inhibitory concentration index in presence of meropenem by CLSI protocol based assay; summary of the method: as §1
[25] = tested on: Klebsiella oxytoca; assay: Synergistic antibacterial activity against carbapenem-resistant Klebsiella oxytoca isolate 03 harboring SHV-12 assessed as fractional inhibitory concentration index in presence of meropenem by CLSI protocol based assay; summary of the method: as §1
[26] = tested on: Enterobacter cloacae; assay: Potentiation of meropenem-induced antibacterial activity against carbapenem-resistant Enterobacter cloacae isolate 09 harboring CTX-M-3, CTX-M-14, TEM-1 and SHV-12 assessed as meropenem MIC by CLSI protocol based assay (Rvb >= 128 ug/ml)
[27] = tested on: Escherichia coli; assay: Synergistic antibacterial activity against carbapenem-resistant Escherichia coli isolate 45 assessed as fractional inhibitory concentration index in presence of meropenem by CLSI protocol based assay; summary of the method: as §1
[28] = tested on: Enterobacter cloacae; assay: Synergistic antibacterial activity against carbapenem-resistant Enterobacter cloacae isolate 22 harboring CTX-M-14, TEM-1 and SHV-12 assessed as fractional inhibitory concentration index in presence of meropenem by CLSI protocol based assay; summary of the method: as §1
[29] = tested on: Citrobacter freundii; assay: Growth inhibition of carbapenem-resistant Citrobacter freundii isolate 05 harboring SHV-12 by CLSI protocol based assay
[30] = tested on: Escherichia coli; assay: Synergistic antibacterial activity against carbapenem-resistant Escherichia coli isolate 34 harboring CTX-M-15, TEM-1 and SHV-12 assessed as fractional inhibitory concentration index in presence of meropenem by CLSI protocol based assay; summary of the method: as §1
[31] = tested on: Escherichia coli; assay: Potentiation of meropenem-induced antibacterial activity against carbapenem-resistant Escherichia coli isolate 34 harboring CTX-M-15, TEM-1 and SHV-12 assessed as meropenem MIC by CLSI protocol based assay (reference value: 64 ug/ml)
[32] = tested on: Escherichia coli; assay: Synergistic antibacterial activity against Escherichia coli TG1 transformed with IncX3 plasmid expressing blaNDM-1 assessed as fractional inhibitory concentration index in presence of meropenem incubated for overnight by CLSI protocol based assay; settings: time 12 hrs; summary of the method: as §1

| SMILES | fractional inhibitory concentration index (FICI) [1] | MIC [2] | MIC [3] | fractional inhibitory concentration index (FICI) [4] | MIC [5] | fractional inhibitory concentration index (FICI) [6] | MIC [7] | fractional inhibitory concentration index (FICI) [8] | MIC [9] | MIC [10] | fractional inhibitory concentration index (FICI) [11] | fractional inhibitory concentration index (FICI) [12] | MIC [13] | MIC [14] | MIC [15] | MIC [16] | MIC [17] | MIC [18] | MIC [19] | fractional inhibitory concentration index (FICI) [20] | other results |
| --- | --- | --- | --- | --- | --- | --- | --- | --- | --- | --- | --- | --- | --- | --- | --- | --- | --- | --- | --- | --- | --- |
| CC(C)(C)OC(=O)NCCn1[se]c2ccccc2c1=O | 0.25 | ≥ 128 µg/mL | 4 µg/mL | 0.13 | 4 µg/mL | 0.16 | ≥ 128 µg/mL | 0.19 | 2 µg/mL | 4 µg/mL | 0.25 | 0.05 | ≥ 128 µg/mL | 8 µg/mL | ≥ 128 µg/mL | ≥ 128 µg/mL | 8 µg/mL | 16 µg/mL | 4 µg/mL | 0.16 | MIC [21]: ≥ 128 µg/mL; fractional inhibitory concentration index (FICI) [22]: 0.13; MIC [23]: ≥ 128 µg/mL; fractional inhibitory concentration index (FICI) [24]: 0.5; fractional inhibitory concentration index (FICI) [25]: 0.13; MIC [26]: 8 µg/mL; fractional inhibitory concentration index (FICI) [27]: 0.06; fractional inhibitory concentration index (FICI) [28]: 0.25; MIC [29]: ≥ 128 µg/mL; fractional inhibitory concentration index (FICI) [30]: 0.09; MIC [31]: 4 µg/mL; fractional inhibitory concentration index (FICI) [32]: 0.047 |
| O=c1c2ccccc2[se]n1-c1ccccc1 [EBSELEN] | 2 | ≥ 128 µg/mL | 64 µg/mL | 0.25 | 16 µg/mL | 2.5 | ≥ 128 µg/mL | 0.38 | 64 µg/mL | 32 µg/mL | 0.5 | 1.5 | ≥ 128 µg/mL | ≥ 128 µg/mL | ≥ 128 µg/mL | ≥ 128 µg/mL | 16 µg/mL | 64 µg/mL | 16 µg/mL | 2.5 | MIC [21]: ≥ 128 µg/mL; fractional inhibitory concentration index (FICI) [22]: 1; MIC [23]: ≥ 128 µg/mL; fractional inhibitory concentration index (FICI) [24]: 1; fractional inhibitory concentration index (FICI) [25]: 0.5; MIC [26]: ≥ 128 µg/mL; fractional inhibitory concentration index (FICI) [27]: 0.25; fractional inhibitory concentration index (FICI) [28]: 2; MIC [29]: ≥ 128 µg/mL; fractional inhibitory concentration index (FICI) [30]: 0.38; MIC [31]: 16 µg/mL; fractional inhibitory concentration index (FICI) [32]: 0.5 |
